# Measured values from ChEMBL document CHEMBL3792365, “Dioxol and dihydrodioxin analogs of 2- and 3-phenylacetonitriles as potent anti-cancer agents with nanomolar activity against a variety of human cancer cells” (2016).
# Experiments:
# Type in all cases: functional
# Malme-3M = assay: Growth inhibition of human MALME-3M cells at 10 uM after 48 hrs by sulforhodamine B assay; details: values are per cent of control
# SK-MEL-2 [1] = assay: Growth inhibition of human SK-MEL-2 cells at 10 uM after 48 hrs by sulforhodamine B assay; details: SK-MEL-2, 48 h, values are per cent of control
# [2] = Growth inhibition of human UACC257 cells at 10 uM after 48 hrs by sulforhodamine B assay; details: UACC-257, 48 h, values are per cent of control
# [3] = Growth inhibition of human SKOV3 cells at 10 uM after 48 hrs by sulforhodamine B assay; details: SK-OV-3, 48 h, values are per cent of control
# 786-0 [4] = assay: Growth inhibition of human 786-0 cells at 10 uM after 48 hrs by sulforhodamine B assay; details: 786-0, 48 h, values are per cent of control
# [5] = Growth inhibition of human TK10 cells at 10 uM after 48 hrs by sulforhodamine B assay; details: TK-10, 48 h, values are per cent of control
# [6] = Growth inhibition of human PC3 cells at 10 uM after 48 hrs by sulforhodamine B assay; details: PC-3, 48 h, values are per cent of control
# MCF7 = assay: Growth inhibition of human MCF7 cells at 10 uM after 48 hrs by sulforhodamine B assay; details: MCF7, 48 h, values are per cent of control
# CCRF-CEM [7] = assay: Growth inhibition of human CCRF-CEM cells after 48 hrs by sulforhodamine B assay
# Outline: (§1)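 Five-dose testing against a 60-line human tumor cell panel. GI50 is the drug concentration giving a 50% reduction in net protein increase relative to untreated control cells.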
# [8] = Growth inhibition of human HL-60(TB) cells after 48 hrs by sulforhodamine B assay; details: HL-60, 48 h
# Outline: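 Five-dose study across the 60-cell human tumour panel. GI50 is the drug concentration giving a 50% reduction in net protein increase relative to control cells.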
# SR [9] = assay: Growth inhibition of human SR cells after 48 hrs by sulforhodamine B assay
# Outline: (§2)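 Five-dose concentration series run across a panel of 60 human tumour cell lines. GI50 is taken as the drug concentration giving a 50% reduction in net protein increase relative to untreated control cells.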
# A549 = assay: Growth inhibition of human A549/ATCC cells after 48 hrs by sulforhodamine B assay; details: A549, 48 h; outline: as §1
# [10] = Growth inhibition of human HOP62 cells after 48 hrs by sulforhodamine B assay; details: HOP-62, 48 h; outline: as §1
# [11] = Growth inhibition of human HOP92 cells after 48 hrs by sulforhodamine B assay; details: HOP-92, 48 h; outline: as §1
# [12] = Growth inhibition of human HCC2998 cells after 48 hrs by sulforhodamine B assay; details: HCC 2998, 48 h; outline: as §1
# [13] = Growth inhibition of human HCT15 cells after 48 hrs by sulforhodamine B assay; details: HCT-15, 48 h; outline: as §1
# [14] = Growth inhibition of human SW620 cells after 48 hrs by sulforhodamine B assay; details: SW-620, 48 h; outline: as §2
# [15] = Growth inhibition of human SF268 cells after 48 hrs by sulforhodamine B assay; details: SF-268, 48 h; outline: as §2
# [16] = Growth inhibition of human SF539 cells after 48 hrs by sulforhodamine B assay; details: SF-539, 48 h; outline: as §2
# [17] = Growth inhibition of human SNB75 cells after 48 hrs by sulforhodamine B assay; details: SNB-75, 48 h; outline: as §2
# [18] = Growth inhibition of human LOXIMVI cells after 48 hrs by sulforhodamine B assay; details: LOX IMVI; outline: as §1
# M14 = assay: Growth inhibition of human M14 cells after 48 hrs by sulforhodamine B assay; details: M14, 48 h; outline: as §1
# MDA-MB-435 = assay: Growth inhibition of human MDA-MB-435 cells after 48 hrs by sulforhodamine B assay; details: MDA-MB-435, 48 h; outline: as §1
# SK-MEL-2 [19] = assay: Growth inhibition of human SK-MEL-2 cells after 48 hrs by sulforhodamine B assay; details: SK-MEL-2, 48 h; outline: as §2
# SK-MEL-28 = assay: Growth inhibition of human SK-MEL-28 cells after 48 hrs by sulforhodamine B assay; details: SK-MEL-28, 48 h; outline: as §2
# SK-MEL-5 = assay: Growth inhibition of human SK-MEL-5 cells after 48 hrs by sulforhodamine B assay; details: SK-MEL-5, 48 h; outline: as §2
# [20] = Growth inhibition of human IGROV1 cells after 48 hrs by sulforhodamine B assay; details: IGROV-1, 48 h; outline: as §1
# [21] = Growth inhibition of human OVCAR3 cells after 48 hrs by sulforhodamine B assay; details: OVCAR-3, 48 h; outline: as §2
# 786-0 [22] = assay: Growth inhibition of human 786-0 cells after 48 hrs by sulforhodamine B assay; details: 786-0, 48 h; outline: as §1
# A498 = assay: Growth inhibition of human A498 cells after 48 hrs by sulforhodamine B assay; details: A498, 48 h; outline: as §1
# ACHN = assay: Growth inhibition of human ACHN cells after 48 hrs by sulforhodamine B assay; outline: as §1
# [23] = Growth inhibition of human Caki1 cells after 48 hrs by sulforhodamine B assay; details: CAKI-1, 48 h; outline: as §1
# CCRF-CEM [24] = assay: Growth inhibition of human CCRF-CEM cells at 10 uM after 48 hrs by sulforhodamine B assay; details: values are per cent of control
# [25] = Growth inhibition of human HL-60(TB) cells at 10 uM after 48 hrs by sulforhodamine B assay; details: HL-60, 48 h, values are per cent of control
# [26] = Growth inhibition of human MOLT4 cells at 10 uM after 48 hrs by sulforhodamine B assay; details: MOLT-4, 48 h, values are per cent of control
# [27] = Growth inhibition of human RPMI8226 cells at 10 uM after 48 hrs by sulforhodamine B assay; details: RPMI-8226, 48 h, values are per cent of control
# SR [28] = assay: Growth inhibition of human SR cells at 10 uM after 48 hrs by sulforhodamine B assay; details: values are per cent of control
# [29] = Growth inhibition of human HOP92 cells at 10 uM after 48 hrs by sulforhodamine B assay; details: HOP-92, 48 h, values are per cent of control
# NCI-H226 = assay: Growth inhibition of human NCI-H226 cells at 10 uM after 48 hrs by sulforhodamine B assay; details: NCI-H226, 48 h, values are per cent of control
# NCI-H23 = assay: Growth inhibition of human NCI-H23 cells at 10 uM after 48 hrs by sulforhodamine B assay; details: NCI-H23, 48 h, values are per cent of control
# HT-29 = assay: Growth inhibition of human HT-29 cells at 10 uM after 48 hrs by sulforhodamine B assay; details: HT-29, 48 h, values are per cent of control
# [30] = Growth inhibition of human SF295 cells at 10 uM after 48 hrs by sulforhodamine B assay; details: SF-295, 48 h, values are per cent of control
# [31] = Growth inhibition of human PC3 cells after 48 hrs by sulforhodamine B assay; details: PC-3, 48 h; outline: as §2
# [32] = Growth inhibition of human OVCAR3 cells at 10 uM after 48 hrs by sulforhodamine B assay; details: OVCAR-3, 48 h, values are per cent of control
smiles,measurement,setting,value
COc1ccc(/C(C#N)=C/c2ccc3c(c2)OCCO3)cc1OC,"growth, % of control at 10 µM",Malme-3M,51.8%
same,"growth, % of control at 10 µM",SK-MEL-2 [1],19.4%
same,"growth, % of control at 10 µM",[2],66.7%
same,"growth, % of control at 10 µM",[3],20%
same,"growth, % of control at 10 µM",786-0 [4],39.3%
same,"growth, % of control at 10 µM",[5],45.7%
same,"growth, % of control at 10 µM",[6],21.3%
same,"growth, % of control at 10 µM",MCF7,20.1%
same,GI50,CCRF-CEM [7],3.76 µM
same,GI50,[8],2.07 µM
same,GI50,SR [9],0.93 µM
same,GI50,A549,4.12 µM
same,GI50,[10],2.98 µM
same,GI50,[11],9.64 µM
same,GI50,[12],8.85 µM
same,GI50,[13],0.73 µM
same,GI50,[14],1.04 µM
same,GI50,[15],5.38 µM
same,GI50,[16],2.56 µM
same,GI50,[17],2.16 µM
same,GI50,[18],4.92 µM
same,GI50,M14,1.63 µM
same,GI50,MDA-MB-435,0.26 µM
same,GI50,SK-MEL-2 [19],1.84 µM
same,GI50,SK-MEL-28,4.59 µM
same,GI50,SK-MEL-5,0.84 µM
same,GI50,[20],9.4 µM
same,GI50,[21],2.16 µM
same,GI50,786-0 [22],3.88 µM
same,GI50,A498,1.35 µM
same,GI50,ACHN,7.61 µM
same,GI50,[23],2.92 µM
same,"growth, % of control at 10 µM",CCRF-CEM [24],6.4%
same,"growth, % of control at 10 µM",[25],-15.7%
same,"growth, % of control at 10 µM",[26],19.6%
same,"growth, % of control at 10 µM",[27],57.1%
same,"growth, % of control at 10 µM",SR [28],1.8%
same,"growth, % of control at 10 µM",[29],39.3%
same,"growth, % of control at 10 µM",NCI-H226,71.1%
same,"growth, % of control at 10 µM",NCI-H23,46.8%
same,"growth, % of control at 10 µM",HT-29,6.6%
same,"growth, % of control at 10 µM",[30],-14%
same,GI50,[31],4.57 µM
N#C/C(=C\c1cc2ccccc2s1)c1ccc2c(c1)OCO2,"growth, % of control at 10 µM",Malme-3M,55.1%
same,"growth, % of control at 10 µM",SK-MEL-2 [1],29.2%
same,"growth, % of control at 10 µM",[2],72.8%
same,"growth, % of control at 10 µM",[32],-29.5%
same,"growth, % of control at 10 µM",[3],20.7%
same,"growth, % of control at 10 µM",786-0 [4],44.7%
same,"growth, % of control at 10 µM",[5],42.7%
same,"growth, % of control at 10 µM",[6],25.8%
same,"growth, % of control at 10 µM",MCF7,16.3%
same,GI50,CCRF-CEM [7],0.05 µM
same,GI50,[8],0.03 µM
same,GI50,SR [9],0.03 µM
same,GI50,A549,0.09 µM
same,GI50,[10],0.07 µM
same,GI50,[11],17 µM
same,GI50,[12],0.27 µM
same,GI50,[13],0.04 µM
same,GI50,[14],0.05 µM
same,GI50,[15],1.64 µM
same,GI50,[16],0.04 µM
same,GI50,[17],0.02 µM
same,GI50,[18],0.05 µM
same,GI50,M14,0.04 µM
same,GI50,MDA-MB-435,0.02 µM
same,GI50,SK-MEL-2 [19],0.04 µM
same,GI50,SK-MEL-28,0.24 µM
same,GI50,SK-MEL-5,0.06 µM
same,GI50,[20],0.09 µM
same,GI50,[21],0.04 µM
same,GI50,786-0 [22],0.88 µM
same,GI50,A498,0.03 µM
same,GI50,ACHN,0.06 µM
same,GI50,[23],0.05 µM
same,"growth, % of control at 10 µM",CCRF-CEM [24],16.8%
same,"growth, % of control at 10 µM",[25],0.5%
same,"growth, % of control at 10 µM",[26],17.4%
same,"growth, % of control at 10 µM",[27],9.3%
same,"growth, % of control at 10 µM",SR [28],13.5%
same,"growth, % of control at 10 µM",[29],60.8%
same,"growth, % of control at 10 µM",NCI-H226,28.7%
same,"growth, % of control at 10 µM",NCI-H23,31.1%
same,"growth, % of control at 10 µM",HT-29,5%
same,"growth, % of control at 10 µM",[30],2.9%
same,GI50,[31],0.06 µM
